Key:
Type in all cases: functional, cell-based
[1] = test system: HL-60; assay: Cytotoxicity against human HL60 cells after 48 hrs by MTT assay; settings: HL-60, 48 h
Method in brief: (§1)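 MTT viability read-out on a human tumour panel: HL-60 leukaemia, SMMC-7721 hepatoma, A-549 lung, MCF-7 breast and SW480 colon carcinoma. Camptothecin and cisplatin were run alongside as positive controls. Potency is reported as the half-maximal inhibitory concentration (IC50) in μmol L-1.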

[2] = test system: SMMC-7721; assay: Cytotoxicity against human SMMC7721 cells after 48 hrs by MTT assay; settings: SMMC-7721, 48 h; method in brief: as §1
[3] = test system: A549; assay: Cytotoxicity against human A549 cells after 48 hrs by MTT assay; settings: A549, 48 h; method in brief: as §1
[4] = test system: MCF7; assay: Cytotoxicity against human MCF7 cells after 48 hrs by MTT assay; settings: MCF7, 48 h; method in brief: as §1
[5] = test system: SW480; assay: Cytotoxicity against human SW480 cells after 48 hrs by MTT assay; settings: SW480, 48 h; method in brief: as §1

Compound | IC50 [1] [µM] | IC50 [2] [µM] | IC50 [3] [µM] | IC50 [4] [µM] | IC50 [5] [µM]
CCc1c2c(nc3ccccc13)-c1cc3c(c(=O)n1C2)COC(=O)[C@@]3(CC)OC(=O)CCCCCNC(=O)CCCC[C@@H]1SC[C@@H]2NC(=O)N[C@@H]21 | 0.84 | 12.2 | 3.08 | 1.94 | 16.2
CC[C@@]1(OC(=O)CCCCCNC(=O)CCCC[C@@H]2SC[C@@H]3NC(=O)N[C@@H]32)C(=O)OCc2c1cc1n(c2=O)Cc2cc3ccccc3nc2-1 | 6.57 | 15.3 | 19.9 | 21.5 | > 40
CCc1c2c(nc3ccccc13)-c1cc3c(c(=O)n1C2)COC(=O)[C@@]3(CC)OCc1cn(CCOCCOCCOCCOCCOCCNC(=O)CCCC[C@@H]2SC[C@@H]3NC(=O)N[C@@H]32)nn1 | 4.77 | 4.1 | 5.18 | 9.21 | 0.57
CCc1c2c(nc3ccccc13)-c1cc3c(c(=O)n1C2)COC(=O)[C@@]3(CC)OCc1cn(CCOCCOCCNC(=O)CCCC[C@@H]2SC[C@@H]3NC(=O)N[C@@H]32)nn1 | > 40 | > 40 | > 40 | > 40 | > 40
CC[C@@]1(OC(=O)CCCC[C@@H]2SC[C@@H]3NC(=O)N[C@@H]32)C(=O)OCc2c1cc1n(c2=O)Cc2cc3ccccc3nc2-1 | 2.3 | 7.69 | 3.47 | 18.2 | 12.5
CC[C@@]1(O)C(=O)OCc2c1cc1n(c2=O)Cc2cc3cc(OC(=O)CCCC[C@@H]4SC[C@@H]5NC(=O)N[C@@H]54)ccc3nc2-1 | 3.19 | 3.32 | 1.23 | 2.3 | 0.55
CCc1c2c(nc3ccccc13)-c1cc3c(c(=O)n1C2)COC(=O)[C@@]3(CC)OC(=O)CCCC[C@@H]1SC[C@@H]2NC(=O)N[C@@H]21 | 1.81 | 3.28 | 1.14 | 4.26 | 8.73
CC[C@@]1(OCc2cn(CCOCCOCCOCCOCCOCCNC(=O)CCCC[C@@H]3SC[C@@H]4NC(=O)N[C@@H]43)nn2)C(=O)OCc2c1cc1n(c2=O)Cc2cc3ccccc3nc2-1 | > 40 | > 40 | > 40 | > 40 | > 40
CC[C@@]1(OCc2cn(CCOCCOCCNC(=O)CCCC[C@@H]3SC[C@@H]4NC(=O)N[C@@H]43)nn2)C(=O)OCc2c1cc1n(c2=O)Cc2cc3ccccc3nc2-1 | 0.72 | 4.77 | 3.63 | 3.47 | 6.05
CCc1c2c(nc3ccc(OC(=O)CCCC[C@@H]4SC[C@@H]5NC(=O)N[C@@H]54)cc13)-c1cc3c(c(=O)n1C2)COC(=O)[C@]3(O)CC | 3.31 | 1.55 | 0.52 | 0.8 | 0.13
CC[C@@]1(O)C(=O)OCc2c1cc1n(c2=O)Cc2cc3cc(OC(=O)CCCCCNC(=O)CCCC[C@@H]4SC[C@@H]5NC(=O)N[C@@H]54)ccc3nc2-1 | 1.14 | 1.85 | 0.75 | 0.34 | 0.45
CCc1c2c(nc3ccc(OC(=O)CCCCCNC(=O)CCCC[C@@H]4SC[C@@H]5NC(=O)N[C@@H]54)cc13)-c1cc3c(c(=O)n1C2)COC(=O)[C@]3(O)CC | 0.76 | 1.14 | 0.23 | 0.4 | 1.48
CC[C@@]1(O)C(=O)OCc2c1cc1n(c2=O)Cc2cc3ccccc3nc2-1 [CAMPTOTHECIN] | < 0.064 | 0.45 |  |  | 0.29

Reference: ChEMBL document CHEMBL4371030, “Synthesis and antitumor activity of biotinylated camptothecin derivatives as potent cytotoxic agents” (Bioorg Med Chem Lett, 2019)
